Calls of active or inactive are those of the source. The calls are words filed in the database; no cut-off is given here.
Key:
[1] = target: Tubulin (Sus scrofa) (UniProt P02554+P02550); test: Inhibition of pig brain tubulin polymerization at 5 uM by spectrophotometric analysis
Method in brief: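 Compound 5 µM final, DMSO as negative control. Polymerization at 37 °C followed by turbidity at 350 nm, with ice added after 45 min to check depolymerization. Given as % inhibition from three independent experiments.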

[2] = system: A-375; test: Cell cycle arrest in human A375 cells assessed as accumulation of cells at G2/M phase after 24 hrs by propidium iodide staining based flow cytometric analysis; assay type: functional
Method in brief: (§1)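 A375 cells treated 24 h, washed in PBS and pelleted at 400g, 4 °C. Pellet lysed in ice-cold hypotonic solution (PI 25 µg/ml, 0.1% trisodium citrate, RNase A, 0.1% Triton X-100) and held overnight on ice. DNA content read by flow cytometry, giving G0/G1, S and G2/M percentages.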

[3] = system: A-375; test: Cell cycle arrest in human A375 cells assessed as effect on number of cells at G0/G1 phase after 24 hrs by propidium iodide staining based flow cytometric analysis; assay type: functional; method in brief: as §1
[4] = system: A-375; test: Cell cycle arrest in human A375 cells assessed as effect on number of cells at S phase after 24 hrs by propidium iodide staining based flow cytometric analysis; assay type: functional; method in brief: as §1
[5] = system: A-375; test: Antiproliferative activity against human A375 cells assessed as cell growth inhibition after 96 hrs by MTT assay; assay type: functional, cell-based; conditions: A-375, 96 h
Method in brief: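 A375 cells in RPMI-1640 with 10% heat-inactivated FBS, 37 °C, 5% CO2, seeded 5000 cells/well and attached overnight. Exposed 96 h to […] in 1% DMSO/medium. MTT read at 570 nm after isopropanol/HCl solubilization. Survival given as % of vehicle control. IC50 taken from sigmoidal dose-response curves, at least three experiments in triplicate.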

Sequence of Tubulin (Sus scrofa) (P02550 whole entry, looked up): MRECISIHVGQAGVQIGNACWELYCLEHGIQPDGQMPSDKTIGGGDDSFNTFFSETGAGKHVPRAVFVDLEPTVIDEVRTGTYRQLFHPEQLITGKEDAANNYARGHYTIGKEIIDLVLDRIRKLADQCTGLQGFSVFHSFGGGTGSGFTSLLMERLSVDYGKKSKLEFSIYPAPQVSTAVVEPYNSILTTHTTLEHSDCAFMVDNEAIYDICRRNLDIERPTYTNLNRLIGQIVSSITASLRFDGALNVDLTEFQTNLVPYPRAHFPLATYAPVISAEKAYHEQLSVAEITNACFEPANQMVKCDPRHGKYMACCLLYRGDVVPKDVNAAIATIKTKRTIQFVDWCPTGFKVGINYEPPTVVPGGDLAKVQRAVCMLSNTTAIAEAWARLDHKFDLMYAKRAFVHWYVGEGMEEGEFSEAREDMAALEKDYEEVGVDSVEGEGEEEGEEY
Sequence of Tubulin (Sus scrofa) (P02554 whole entry, looked up): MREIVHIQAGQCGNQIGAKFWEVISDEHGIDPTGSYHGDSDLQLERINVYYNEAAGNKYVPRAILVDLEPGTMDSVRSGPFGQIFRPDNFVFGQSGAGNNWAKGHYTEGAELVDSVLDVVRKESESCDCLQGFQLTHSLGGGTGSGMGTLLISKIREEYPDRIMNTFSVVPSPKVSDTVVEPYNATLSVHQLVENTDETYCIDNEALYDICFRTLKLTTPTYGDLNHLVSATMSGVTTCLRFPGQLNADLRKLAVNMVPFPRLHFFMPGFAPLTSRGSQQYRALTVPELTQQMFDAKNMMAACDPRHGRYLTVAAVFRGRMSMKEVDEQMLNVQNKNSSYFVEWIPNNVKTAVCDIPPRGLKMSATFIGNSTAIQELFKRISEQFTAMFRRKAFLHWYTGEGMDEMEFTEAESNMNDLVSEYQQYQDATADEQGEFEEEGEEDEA

| SMILES | inhibition [1] | Activity [2] | Activity [3] | Activity [4] | IC50 [5] |
| --- | --- | --- | --- | --- | --- |
| CNc1nc2ccccc2n2c(-c3ccccc3OC)cnc12 | inactive | – | – | – | – |
| CNc1nc2ccccc2n2c(-c3cccc(OC)c3)cnc12 | 84% | Dose-dependent effect | Dose-dependent effect | Dose-dependent effect | – |
| CNc1nc2ccccc2n2c(-c3ccc(OC)cc3)cnc12 | 99% | Dose-dependent effect | Dose-dependent effect | Dose-dependent effect | – |
| CNc1nc2ccccc2n2c(-c3cc(OC)cc(OC)c3)cnc12 | 98.5% | Dose-dependent effect | Dose-dependent effect | Dose-dependent effect | 0.22 µM |
| CNc1nc2ccccc2n2c(-c3cccc(OC)c3OC)cnc12 | inactive | – | – | – | 5.9 µM |
| CNc1nc2ccccc2n2c(-c3ccc(OC)c(OC)c3OC)cnc12 | inactive | – | – | – | 1.5 µM |
| CNc1nc2ccccc2n2c(-c3ccc(OC)c(OC)c3)cnc12 | 63% | – | – | – | 0.3 µM |
| CNc1nc2ccccc2n2c(-c3cc(OC)ccc3OC)cnc12 | 3% | – | – | – | 1.2 µM |
| CNc1nc2ccccc2n2c(-c3cccc(O)c3)cnc12 | inactive | – | – | – | 1.25 µM |
| CNc1nc2ccccc2n2c(-c3c(OC)cc(OC)cc3OC)cnc12 | inactive | – | – | – | 2.3 µM |
| COc1cc2c(c(OC)c1OC)-c1ccc(OC)c(=O)cc1[C@@H](NC(C)=O)CC2 [COLCHICINE] | – | – | – | – | 0.01 µM |
| Nc1nc2ccccc2n2c(-c3cccc(O)c3)cnc12 | 11.3% | – | – | – | 2.4 µM |
| CNc1nc2ccccc2n2c(-c3cc(OC)c(OC)c(OC)c3)cnc12 | inactive | – | – | – | 1.8 µM |
| CNc1nc2ccccc2n2c(-c3cccc(OC)c3O)cnc12 | 90% | – | – | – | 0.077 µM |
| COc1cccc(-c2cnc3c(N)nc4ccccc4n23)c1 | 41% | – | – | – | 0.2 µM |

— ChEMBL document CHEMBL3785056, “New imidazoquinoxaline derivatives: Synthesis, biological evaluation on melanoma, effect on tubulin polymerization and structure-activity relationships” (Bioorg Med Chem, 2016)
